“And” between values parts separate entries of the source, which are not always exact repeats. Equal values may be shown once.
Legend:
[1] = test system: Pin1 Cys113; assay: CITe-Id chemoproteomic cysteine profiling; assay type: cell-based; settings: PATU-8988T cells, 100, 500, 1,000 nM, 5 h
Outline: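 Live PATU-8988T cells exposed to test compound at 100, 500 or 1,000 nM for 5 h, then lysed. Lysates co-incubated with the desthiobiotin-tagged probe (2 µM) for 18 h. Probe-labelled cysteines were identified and quantified proteome-wide for dose-dependent competition.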

[2] = test system: Myc transcriptional activity in HEK293 cells; assay: Myc luciferase reporter assay; assay type: cell-based; settings: 2 μM, 48 h, cotransfected Pin1
Outline: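 HEK293 cells (DMEM, 10% FBS, 2.5 mM L-glutamine, nonessential amino acids) grown in six-well plates to 80% confluence. Lipofected with 4× E-box-luciferase and Pin1-Flag plasmids plus β-galactosidase as internal control. Compound added at transfection; cells harvested 48 h later. Cells lysed, sonicated and cleared before luciferase read-out.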

[3] = test system: Pin1 Cys113; assay: rdTOP-ABPP chemoproteomic cysteine profiling; assay type: cell-based; settings: MDA-MB-231 cells, 5 μM, 2 h
Outline: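 MDA-MB-231 cells at 70% confluence treated 2 h with DMSO or 5 µM compound in serum-free medium. Lysed by sonication in PBS/0.1% Triton X-100; spun 100,000g, 30 min. Proteome (2 mg ml-1) labelled with 100 µM iodoacetamide-alkyne, 1 h RT. Clicked 1 h to biotin-acid-N3 (CuSO4/TBTA/TCEP). LC-MS/MS with cysteine modification +322.23688 Da; light/heavy ratios quantified.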

[4] = test system: PATU-8988T cells; assay: Cell cycle analysis; assay type: cell-based; settings: 2.5 μM, 4 days
Outline: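 PATU-8988T cells treated 4 days with DMSO (0.1%), test compound or a non-covalent analogue (each 2.5 µM), with medium replaced on day 3; run in triplicate or more. Pulsed with 10 µM BrdU for 1 h, then fixed in 70% ethanol and denatured in 2 M HCl/0.5% Triton X-100 (30 min, RT). Neutralised with 0.1 M Na2B4O7 pH 8.5 and stained overnight at 4 °C with anti-BrdU-FITC. Counterstained with propidium iodide plus RNase A (each 50 µg ml-1) and analysed by FACS.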

[5] = test system: IRAK1 Thr209 phosphorylation; assay: IRAK1 Thr209 phosphorylation immunoblot; assay type: cell-based; settings: HeLa, 24 h post-IR
[6] = test system: KPC mouse-derived pancreatic cancer cells in B6 mice; assay: KPC orthotopic pancreatic cancer mouse model; assay type: in vivo; settings: for survival: n = 8
Outline: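 Pancreatic cancer cells from a KPC mouse (Pdx1-Cre, lsl-KrasG12D/+, lsl-tp53R172H/+) transplanted orthotopically into the pancreatic tail of B6 mice. Daily IP dosing with vehicle or test compound at 20 or 40 mg kg-1 began one week later. Mice were euthanised when the largest control tumour reached 2 cm in length, and tumours were collected and measured.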

[7] = test system: Pin1; assay: In vivo Pin1 engagement, spleen competition pulldown; parameters: species or system mice; settings: 20 mg kg^–1 oral gavage, three doses over 2 days
Outline: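 Mice dosed by oral gavage with vehicle or 10 or 20 mg kg-1, three doses over two consecutive days. Spleens harvested 4 h after the last dose, ground and lysed in HEPES pH 7.4/NaCl/glycerol/TCEP/NP-40 buffer with protease inhibitors. Lysate clarified and normalized by BCA to 2.5 µg µl-1. Competition pulldown run with a desthiobiotin-tagged probe analogue.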

[8] = test system: Mino B cells; assay: RNA-seq differential expression; assay type: cell-based, human; settings: 1 μM, 6 h
Outline: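 Mino cells grown in RPMI 1640 with 15% FBS and 1% penicillin/streptomycin at 37 °C, 5% CO2 in a humidified incubator.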

[9] = Acute toxicity model in mice; assay type: in vivo; settings: daily 10, 20 or 40 mg kg^–1 IP for 2 weeks
Outline: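 Mice, 3 per arm, 14 days: vehicle; 10 mg kg-1 once daily; 20 mg kg-1 every other day; 40 mg kg-1 once daily; 40 mg kg-1 every other day. Given by IP injection in 5% N-methylpyrrolidone, 5% solutol, 20% DMSO. Adverse effects and weight recorded; postmortem examination.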

[10] = Thiol reactivity assay; assay type: physicochemical; settings: compared with 2; reactivity varied by an order of magnitude
[11] = test system: Tg(dβh:MYCN;dβh:EGFP) zebrafish; assay: Zebrafish MYCN neuroblastoma initiation model; assay type: in vivo; settings: 25–100 μM in water
Outline: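 Three-day-old embryos placed five per well and exposed to DMSO or test compound in egg water. Live fish imaged for bright-field and EGFP fluorescence under identical conditions. EGFP-positive tissue area quantified from the images.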

[12] = test system: Th-MYCN mice tumors; assay: Th-MYCN murine neuroblastoma model; assay type: in vivo
Outline: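 Tumours in TH-MYCN mice monitored weekly by palpation; mice with 4–5 mm tumours were enrolled. Groups received test compound at 40 mg kg-1 by oral gavage once or twice daily, or vehicle (5% NMP, 5% kolliphor, 20% DMSO) once daily. The twice-daily arm was capped at 56 doses. Tumour volume measured by 1 Tesla MRI under isoflurane with core temperature held at 37 °C. Two-tailed Student's t test.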

[13] = test system: IMR90 lung fibroblast; assay: IMR90 lung fibroblast viability; assay type: cell-based; settings: IMR90 lung fibroblasts
[14] = test system: NGP; assay: 2D growth over time viability; assay type: cell-based; settings: 2.5 μM after 8 days
Outline: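 Cells seeded at 500 per well (PATU-8988T: 100 per well) and dosed with test compound or DMSO the next day. Kept at 37 °C, 5% CO2, with medium and compound renewed every 48 h. One plate per time point (days 0, 2, 4, 6, 8); the day 0 plate was read before dosing. Viability measured by CellTiter-Glo luminescence.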

[15] = test system: PATU-8988T Pin1 KO cells; assay: 3D Matrigel dome antiproliferative assay; assay type: cell-based; settings: 1 μM, 9-day treatment
Outline: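 1,000 cells per Matrigel dome, one dome per well, left 15 min at 37 °C to solidify. Medium with test compound renewed every 3 days. After 9 days, 3D CellTiter-Glo was added and the plate shaken 1 h at room temperature before reading luminescence. n = 9 biological replicates per condition.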

In the case of `CC(C)(C)CN(C(=O)CCl)C1CCS(=O)(=O)C1` (centres unmarked) [Sulfopin], the “cysteines with dose-dependent competition (of 162 labeled by Sulfopin-DTB)” value [1] is reported as “only Pin1 Cys113”, the “relative luciferase activity (Myc reporter)” value [2] is reported as “significant reduction in relative luciferase activity” and the “competition ratio R, Pin1 Cys113” value [3] is reported as 15. The “competition ratio R, all other identified cysteines” value ([3]; 2,134 peptides) was < 2.5, the “cells in G1 phase” value [4] was “increased the number of cells found in G1 phase” and the “cells in S phase” value [4] was “reduced the percentage of cells in S phase”. The “concentration decreasing IRAK1 Thr209 phosphorylation” value [5] was ≤ 100 nM, the survival ([6]; 20 mg kg^−1 daily) was 37.5 days and the average tumor volume ([6]; 40 mg kg^−1 daily IP, 27 days, n = 4) was 1,210.91 cm^3. For the same compound, the survival ([6]; 40 mg kg^−1 daily) was 48.125 days, the “average increase in survival” value ([6]; 40 mg kg^−1 versus control) was 18.125 days and 18 days and the “in vivo Pin1 engagement in spleen” value [7] was “Effective Pin1 engagement was observed in three out of three mice”. The “number of genes significantly downregulated” value [8] was 206, the “adverse effects, weight loss” value [9] was “No adverse effects or weight loss were recorded” and the thiol reactivity [10] was “dramatically less reactive”. The neuroblastoma-initiating hyperplasia [11] was “significantly suppressed”, the “toxicity in zebrafish embryos” value [11] was “no evidence of toxicity was observed” and the “average increase in survival” value ([12]; 40 mg kg^−1 BID oral gavage) was 28 days. For the same compound, the “mice with actual reduction in tumor size (MRI)” value ([12]; 40 mg kg^−1 BID, 7-day treatment, n = 6) was “five out of six”, the “average increase in survival” value ([12]; 40 mg kg^−1 QD oral gavage) was 10 days and the “no toxicity up to (IMR90 viability)” value [13] was > 25 µM. The “antiproliferative effect (growth over time)” value [14] was “significant viability effects” and the “antiproliferative activity in 3D Matrigel domes” value [15] was “no effects observed”.
